From PubChem BioAssay
This excerpt belongs to a sample that is enriched for hits.
KDM4C inh: KDM4C (human) demethylase inhibition; inhibition, % at 12.5 µM; AID 720574; GST-KDM4C 2-372, H3K9me3 peptide, LANCE TR-FRET; 96,000 compounds, 0.15% hits;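 active = mean replicate inhibition above about 25%, with at least 55% of replicates also reaching it, limit read from the data, passing the limit was not always enough; inconclusive = only one of those two conditions met; inactive = neither condition met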
Target sequence (Q9H3R0 2-372 limits assumed): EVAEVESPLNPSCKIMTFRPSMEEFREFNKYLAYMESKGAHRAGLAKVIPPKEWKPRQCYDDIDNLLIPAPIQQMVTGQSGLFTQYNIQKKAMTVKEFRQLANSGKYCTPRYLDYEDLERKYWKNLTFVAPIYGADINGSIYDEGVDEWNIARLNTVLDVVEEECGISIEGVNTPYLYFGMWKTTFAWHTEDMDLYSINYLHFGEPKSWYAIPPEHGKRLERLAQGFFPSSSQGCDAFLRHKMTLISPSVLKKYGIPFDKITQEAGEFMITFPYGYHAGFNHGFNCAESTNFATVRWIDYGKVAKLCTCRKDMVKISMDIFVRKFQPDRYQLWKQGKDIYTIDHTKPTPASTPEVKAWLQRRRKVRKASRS
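Material: GST-tagged GASC-1 (JMJD2C) catalytic fragment, aa 2-372 / Quantity: enzyme final amount 10 nM / Medium: HEPES buffer, pH 7.5, plus ascorbate / Doses: one test concentration per compound / Incubation: 30 min reaction, 60 min detection, RT / Measured by: LANCE TR-FRET / Read-out: inhibition from TR-FRET ratio decrease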
T cruzi growth-1: inhibitors of T. cruzi proliferation; T. cruzi beta-gal in NIH3T3, GalScreen luminescence, 90 h; inhibition, % at 8.34 µM; 77,000 compounds, 5.9% hits;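 active = mean inhibition above about 93%, with at least 55% of replicates each passing it, limit read from the data, passing the limit was not always enough; inconclusive = only one of those two conditions holds; inactive = neither condition holds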
IDH1 R132H inh: IDH1 R132H (human) inhibition; 70,000 compounds, 0.18% hits; IDH1 R132H reductase, diaphorase/resazurin fluorescence, 60 min; AID 624101; inhibition, % at 10 µM; O75874; in the data active = inhibition above about 34%; inconclusive = no clear call, values can overlap the other calls; inactive = below about 11%;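 note: 0% = DMSO and 100% = no enzyme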
Target sequence (O75874 whole entry R132H): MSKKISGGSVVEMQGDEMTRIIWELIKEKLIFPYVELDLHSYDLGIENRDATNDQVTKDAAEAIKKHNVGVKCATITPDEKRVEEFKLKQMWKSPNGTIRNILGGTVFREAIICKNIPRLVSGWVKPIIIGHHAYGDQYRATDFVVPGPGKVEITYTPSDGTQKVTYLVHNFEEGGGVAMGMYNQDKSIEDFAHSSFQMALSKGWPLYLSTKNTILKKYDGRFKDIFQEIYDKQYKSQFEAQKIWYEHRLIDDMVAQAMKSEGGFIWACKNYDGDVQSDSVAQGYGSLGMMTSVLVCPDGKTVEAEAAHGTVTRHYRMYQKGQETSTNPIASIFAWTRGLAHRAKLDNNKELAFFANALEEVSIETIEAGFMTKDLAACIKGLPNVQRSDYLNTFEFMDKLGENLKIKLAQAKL
T cruzi growth-2: blocks T. cruzi growth in NIH3T3 host cells; shares compounds with T cruzi growth-1; 5,600 compounds, 72% hits; inhibition, % at 8.35 µM; T. cruzi beta-gal in NIH3T3, GalScreen luminescence, 90 h;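 active = mean replicate inhibition above about 95% and at least 55% of replicates individually reaching it, limit read from the data; inconclusive = only one of the two criteria is met; inactive = neither criterion is met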
T cruzi growth-3: Trypanosoma cruzi proliferation inhibition; shares compounds with T cruzi growth-1; T. cruzi beta-gal in NIH3T3, GalScreen luminescence, 90 h; inhibition, % at 2.09 µM; 5,600 compounds, 21% hits;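 active = mean inhibition above about 95%, with at least 55% of replicates also reaching it, limit read from the data; inconclusive = meets just one of the two conditions; inactive = meets neither condition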;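 note: plate controls were neutral control median for no effect and positive control median for full effect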
NIH3T3 tox: kills mouse NIH/3T3 fibroblasts | NIH/3T3 viability, CellTiter-Glo ATP luminescence, 90 h | 5,600 compounds, 14% hits | cytotoxicity (signal decrease), % at 8.35 µM | shares compounds with T cruzi growth-1;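 active = mean signal decrease across replicates above about 35% based on untreated-well scatter, with enough replicates individually passing, limit read from the data; inconclusive = no rule stated though some were filed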;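 note: 0% = median of neutral control wells and 100% = median of positive control wells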
NIH3T3 tox 2: NIH/3T3 (mouse) viability loss; shares compounds with T cruzi growth-1; NIH/3T3 viability, CellTiter-Glo ATP luminescence, 90 h; inhibition, % at 24.9 µM; 5,600 compounds, 56% hits; AID 651744;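 active = mean loss of cell viability signal at or above a set limit, and enough replicates individually reaching it; inconclusive = meets only the mean limit or only the replicate share; inactive = meets neither condition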;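 note: 0% = median of neutral control wells and 100% = median of positive control wells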
* marks the source's active call; other numbers are inactive results; ? = inconclusive; · = no result shown.

SMILES | KDM4C inh | T cruzi growth-1 | IDH1 R132H inh | T cruzi growth-2 | T cruzi growth-3 | NIH3T3 tox | NIH3T3 tox 2
CCN(C[C@@H]1[C@@H](c2ccccc2)[C@H](CO)N1C(=O)C1CC1)C(=O)NC1CCCC1 | 1.1 | 96.6* | · | 52.4 | 31.5 | -1.2 | 26.0
COc1ccc(NC(=O)Nc2ccc3c(c2)C(=O)N([C@H](C)CO)C[C@@H](C)[C@@H](CN(C)S(=O)(=O)c2ccc(C)cc2)OCCCC[C@H](C)O3)cc1 | 1.3 | -79.5 | · | · | · | · | ·
CC(C)CC#Cc1ccc2c(c1)O[C@H](CN(C)C(=O)c1ccccc1F)[C@H](C)CN([C@@H](C)CO)S2(=O)=O | -1.4 | ? | -0.6 | · | · | · | ·
Cc1cc(OCC(=O)Nc2cccc3ncccc23)cc(C)c1Cl | · | · | -0.6 | · | · | · | ·
C=Cc1ccc(O[C@@H]2O[C@H](CO)[C@@H](O)[C@H](O)[C@H]2O[C@@H]2O[C@@H](C)[C@H](O)[C@@H](O)[C@H]2O)cc1 | · | · | -0.3 | · | · | · | ·
COc1cc(Br)cc(/C=N/NC(=O)c2ccc(C(=O)NO)cc2)c1O | · | · | -0.2 | · | · | · | ·
COc1ccc(NC(=O)Nc2ccc3c(c2)C(=O)N([C@H](C)CO)C[C@H](C)[C@H](CN(C)C(=O)Nc2ccc(OC)cc2)OCCCC[C@H](C)O3)cc1 | -0.4 | ? | · | 103.5* | 22.0 | -3.9 | 5.3
O=C(Nc1ccccc1)N1CCCCN2[C@H](CO)[C@H](c3ccc(C4=CCCCC4)cc3)[C@@H]2C1 | 0.6 | ? | · | 115.3* | 64.5 | -6.9 | 93.6*
COCC#Cc1ccc2c(c1)O[C@H](CN(C)S(=O)(=O)c1ccc(F)cc1)[C@H](C)CN([C@@H](C)CO)S2(=O)=O | 5.0 | 100.6* | 2.1 | 76.4 | 17.8 | 9.2 | 55.0*
C[C@H]1CCCCO[C@H](CN(C)C(=O)Nc2ccc(C(F)(F)F)cc2)[C@@H](C)CN([C@@H](C)CO)C(=O)c2cc(NC(=O)c3ccccc3)ccc2O1 | -1.4 | 86.2 | · | · | · | · | ·
COc1ccc(S(=O)(=O)N(C)C[C@H]2OCCCC[C@H](C)Oc3ccc(N(C)C)cc3C(=O)N([C@H](C)CO)C[C@H]2C)cc1 | -0.5 | 12.4 | · | · | · | · | ·
N#C[C@H]1N[C@H](CO)[C@H]1c1ccc(C#Cc2cccnc2)cc1 | -2.2 | 79.0 | · | · | · | · | ·
CCc1cccc(C)c1NC(=O)CN(C)S(=O)(=O)c1ccc(Br)cc1 | · | · | 0.1 | · | · | · | ·
Cc1nnc(SCC(=O)Nc2cccc(F)c2)s1 | · | · | -0.7 | · | · | · | ·
CC(C)C1NC(=S)NC2=C1CCCC2 (configuration not stated) | · | · | -0.3 | · | · | · | ·
COC(=O)c1ccn(COc2ccccc2Cl)n1 | · | · | 0.0 | · | · | · | ·
N#C[C@H]1[C@H](c2ccc(C#Cc3cccc(F)c3)cc2)[C@@H](CO)N1C(=O)C1CCCC1 | -0.4 | 98.8* | · | 94.4 | 101.7* | 4.9 | 96.0*
O=C(CSc1nnc(-c2ccccc2)n1-c1ccccc1)Nc1ccccc1C(F)(F)F | · | · | 3.0 | · | · | · | ·
CC(C)C#Cc1ccc2c(c1)O[C@H](CN(C)Cc1cccnc1)[C@@H](C)CN([C@@H](C)CO)S2(=O)=O | 1.3 | 93.5* | · | 107.9* | 101.5* | 41.7* | 105.9*
C[C@@H]1CN([C@H](C)CO)S(=O)(=O)c2ccc(-c3ccncc3)cc2O[C@@H]1CN(C)Cc1cncnc1 | -0.9 | 89.7 | -0.4 | · | · | · | ·
C=CCN(CC=C)S(=O)(=O)c1ccc(C(=O)Nc2ccccc2-c2nc3ccccc3[nH]2)cc1 | · | · | 0.6 | · | · | · | ·
CCc1cnc(N2[C@H](C#N)[C@H](c3ccccc3)[C@H]2CO)s1 | -0.5 | -6.9 | · | · | · | · | ·
C[C@@H]1CN([C@H](C)CO)C(=O)c2cccc(NC(=O)NC3CCCCC3)c2O[C@H]1CN(C)Cc1ccc(-c2ccccc2)cc1 | -0.1 | 81.0 | · | · | · | · | ·
COc1cccc(S(=O)(=O)Nc2ccc3c(c2)[C@@H]2C[C@H](CC(=O)O)O[C@@H](CO)[C@@H]2O3)c1 | -1.4 | 16.2 | -0.2 | · | · | · | ·
O=C(O)Cn1cc(C(=O)C2CCCCC2)c2ccccc21 | · | · | 0.5 | · | · | · | ·
SMILES | KDM4C inh | T cruzi growth-1 | IDH1 R132H inh | T cruzi growth-2 | T cruzi growth-3 | NIH3T3 tox | NIH3T3 tox 2
CCC(CO)NS(=O)(=O)c1ccc(OC)c(-c2nnc3c4ccccc4c(C)nn23)c1 (configuration not stated) | · | · | 0.4 | · | · | · | ·
O=C(O)[C@H]1O[C@@H](Oc2cc(O)c3c(=O)c(-c4ccc(O)cc4)coc3c2)[C@H](O)[C@@H](O)[C@@H]1O | · | · | 0.0 | · | · | · | ·
O=S(=O)(c1ccccc1)N1CCCCN2[C@@H](CO)[C@@H](c3ccc(C#Cc4ccccc4)cc3)[C@@H]2C1 | -2.0 | 69.9 | · | · | · | · | ·
Cc1cccc(-n2c(SCC(=O)c3ccccc3)nnc2-c2cccs2)c1C | · | · | 0.4 | · | · | · | ·
FC(F)(F)Oc1ccc(Nc2n[nH]c(=S)s2)cc1 | · | · | 6.9 | · | · | · | ·
CC(=O)Nc1ccc(OC(=O)CSc2nc3ccccc3s2)cc1 | · | · | 0.0 | · | · | · | ·
C[C@@H]1CCCCO[C@@H](CN(C)C(=O)Nc2ccc3c(c2)OCO3)[C@H](C)CN([C@H](C)CO)C(=O)c2cc(NS(=O)(=O)c3ccc(Cl)cc3)ccc2O1 | -0.5 | ? | · | 101.4* | 62.3 | -17.9 | 6.0
OC[C@@H]1[C@H](c2ccc(-c3cccnc3)cc2)[C@@H]2CN(CC3CC3)CCCCN12 | 0.0 | 104.3* | · | 66.6 | 16.6 | 0.5 | -9.2
C[C@H]1CN([C@@H](C)CO)C(=O)c2cc(NC(=O)Nc3ccc4c(c3)OCO4)ccc2O[C@H]1CN(C)Cc1ccc(Oc2ccccc2)cc1 | -0.7 | 116.8* | -0.2 | 109.3* | 17.5 | 10.7 | 41.0*
CC(C)C#Cc1ccc2c(c1)O[C@@H](CN(C)C)[C@@H](C)CN([C@@H](C)CO)S2(=O)=O | 2.2 | · | -5.9 | · | · | · | ·
Cn1c(=O)c2[nH]c(-c3ccc(Cl)cc3)c(O)c2n(C)c1=O | · | · | 3.9 | · | · | · | ·
Cc1c(NC(=O)CN(c2cccc(Br)c2)S(C)(=O)=O)cccc1[N+](=O)[O-] | · | · | 0.1 | · | · | · | ·
O=C(COc1ccc(N2CC(C(=O)O)CC2=O)cc1)Nc1ccc(Cl)c(Cl)c1 (configuration not stated) | · | · | 0.8 | · | · | · | ·
COc1ccc(C#Cc2ccc3c(c2)[C@@H]2[C@@H](CCN2C(=O)c2ccccc2F)[C@H](CO)N3)cc1 | 0.1 | 100.5* | · | 93.3 | 19.5 | -15.3 | 9.1
Cc1ccc2nc(N3CCNCC3)c(-n3nc(C)cc3C)nc2c1 | · | · | 0.3 | · | · | · | ·
